The source made the active and inactive calls. No cut-off for these calls is given here.
Biological target: T1, G protein-coupled receptor 88 (Homo sapiens, UniProt Q9GZN0)
Assay: Agonist activity at PPLS-HA-tagged-GPR88 (unknown origin) expressed in CHO cells assessed as inhibition of forskolin-stimulated cAMP production measured after 30 mins by TR-FRET assay
Type: functional, cell-based

T1 sequence (Q9GZN0 whole entry): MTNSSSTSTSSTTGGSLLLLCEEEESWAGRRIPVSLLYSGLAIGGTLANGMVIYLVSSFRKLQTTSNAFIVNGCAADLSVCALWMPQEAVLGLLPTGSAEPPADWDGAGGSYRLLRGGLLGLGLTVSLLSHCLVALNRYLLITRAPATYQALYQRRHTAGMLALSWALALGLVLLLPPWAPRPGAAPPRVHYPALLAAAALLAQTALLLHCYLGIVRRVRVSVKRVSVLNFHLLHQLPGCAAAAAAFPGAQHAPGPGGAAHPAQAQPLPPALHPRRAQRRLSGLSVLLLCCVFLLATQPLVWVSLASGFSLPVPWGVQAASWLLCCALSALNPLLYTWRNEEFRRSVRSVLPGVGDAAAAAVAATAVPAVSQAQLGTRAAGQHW

`CCCC(C)COc1ccc([C@@H](NC(=O)Cc2cccc(F)c2)C(=O)OC)cc1` (stereo not given in full) and `CCCC(C)COc1ccc([C@@H](NC(=O)Cc2ccc(F)cc2)C(=O)OC)cc1` (stereo not given in full) are within 1.5-fold of each other in EC50: 3910 nM for the first, 5860 nM for the second.

First: CCCC(C)COc1ccc([C@@H](NC(=O)C(C)C2CCCCC2)C(=O)OC)cc1 (mixture of isomers)
Second: CCCC(C)COc1ccc([C@@H](NC(=O)[C@@H](C)c2ccccc2)C(=O)OC)cc1 (stereo not given in full)
The EC50 of the first is higher: greater than 10000 nM for the first, 538 nM for the second. The second is the more potent here.

First: CCCC(C)COc1ccc([C@@H](NC(=O)Cc2ccc(OC)cc2)C(=O)OC)cc1 (stereo not given in full)
Second: CCCC(C)COc1ccc([C@@H](NC(=O)Cc2ccc(C)cc2)C(=O)OC)cc1 (stereo not given in full)
The EC50 of the first is 2.6-fold higher: 9570 nM for the first, 3700 nM for the second. The second is the more potent here.

Going from `CCCC(C)COc1ccc([C@@H](NC(=O)Cc2ccccc2)C(=O)OC)cc1` (stereo not given in full) to `CCCC(C)COc1ccc([C@@H](NC(=O)Cc2ccccc2F)C(=O)OC)cc1` (stereo not given in full), the EC50 rises from 2630 nM to 7870 nM (3-fold). The first is the more potent here.

First: CCCC(C)COc1ccc([C@@H](NC(=O)[C@@H](C)c2ccccc2)C(=O)O)cc1 (stereo not given in full)
Second: CCCC(C)COc1ccc([C@@H](NC(=O)[C@@H](CC)c2ccccc2)C(=O)OC)cc1 (stereo not given in full)
The EC50 of the first is higher: greater than 10000 nM for the first, 583 nM for the second.

`CCCC(C)COc1ccc([C@H](CN=[N+]=[N-])NC(=O)[C@@H](C)c2ccccc2)cc1` (stereo not given in full) and `CCCC(C)COc1ccc([C@H](CO)NC(=O)[C@@H](CC)c2ccccc2)cc1` (stereo not given in full) are within 1.5-fold of each other in EC50: 134 nM for the first, 145 nM for the second.

First: CCCC(C)COc1ccc([C@H](CO)NC(=O)CCc2ccccc2)cc1 (stereo not given in full)
Second: CCCC(C)COc1ccc([C@H](CO)NC(=O)CCCc2ccccc2)cc1 (stereo not given in full)
The EC50 of the first is 4.2-fold lower: 345 nM for the first, 1440 nM for the second. The first is the more potent here.

Compared with `CCCC(C)COc1ccc([C@@H](NC(=O)Cc2ccc(C#N)cc2)C(=O)OC)cc1` (stereo not given in full), `CCCC(C)COc1ccc([C@H](CO)NC(=O)Cc2ccccc2)cc1` (stereo not given in full) is lower in EC50: greater than 10000 nM for the first, 487 nM for the second.

Biological target: T1, G protein-coupled receptor 88
Assay: Agonist activity at PPLS-HA-tagged-GPR88 (unknown origin) expressed in CHO cells assessed as inhibition of forskolin-stimulated cAMP production at 1 uM measured after 30 mins by TR-FRET assay
Type: functional, cell-based
Method in brief: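 Stable PPLS-HA-GPR88 CHO cells lifted with versene, 4,000 cells/well in HBSS with 5 mM HEPES, 0.1% BSA and 0.5 mM IBMX (pH 7.4). Single 1 μM test compound plus forskolin (300 nM at 4× final), 30 min at RT. Eu-cAMP tracer and ULight-anti-cAMP added, TR-FRET read (ex 337 nm) after 1 h at RT. Activity expressed as percentage of reference-agonist TR-FRET signal.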

For `CCCC(C)COc1ccc([C@@H](NC(=O)Cc2ccccc2)C(=O)OC)cc1` (stereo not given in full), the agonist activity call was “Active”.
With `CCCC(C)COc1ccc([C@@H](NC(=O)[C@@H](C)c2ccccc2)C(=O)OC)cc1` (stereo not given in full) the agonist activity call was “Active”.
For `CCCC(C)COc1ccc([C@@H](NC(=O)[C@@H](CC)c2ccccc2)C(=O)OC)cc1` (stereo not given in full), the agonist activity call was “Active”.
For `CCCC(C)COc1ccc([C@@H](NC(=O)[C@H](C)c2ccccc2)C(=O)OC)cc1` (stereo not given in full), the agonist activity call was “Active”.
